Data taken from ChEMBL document CHEMBL1159115, “Piperidine-derived gamma-secretase modulators” (Bioorg Med Chem Lett, 2010).

Columns and labels:
CV-1 = assay: Inhibition of gamma-secretase expressed in african green monkey CV1 cells coexpressing Gal4 DNA-binding/transactivation domain assessed as inhibition of notch processing by luciferase reporter assay at 20 uM; assay type: cell-based
SH-SY5Y = assay: Cytotoxicity against human SH-SY5Y cells after 24 hrs by WST1 assay; assay type: cell-based
Gamma-secretase [1] = assay: (§1) Inhibition of gamma-secretase in human SHSY5Y cells expressing human recombinant APP assessed as decrease in Abeta42 level after 24 hrs by DELFIA; assay type: cell-based; conditions: sh-sy5y
[2] = target: T1, Gamma-secretase (Homo sapiens) (UniProt Q96BI3+Q9NZ42+Q8WW43+P49768+Q92542+P49810); assay: as §1; assay type: cell-based; conditions: SH-SY5Y
Gamma-secretase [3] = assay: Inhibition of gamma-secretase in human SHSY5Y cells expressing human recombinant APP assessed as decrease in total Abeta level after 24 hrs by DELFIA; assay type: cell-based; conditions: sh-sy5y
Gamma-secretase [4] = assay: (§2) Inhibition of gamma-secretase in human SHSY5Y cells expressing human recombinant APP assessed as increase in Abeta38 level after 24 hrs by DELFIA; assay type: cell-based; conditions: sh-sy5y
[5] = target: T1, Gamma-secretase (Homo sapiens); assay: as §2; assay type: cell-based; conditions: SH-SY5Y
Gamma-secretase [6] = assay: Inhibition of gamma-secretase in human SHSY5Y cells expressing human recombinant APP assessed as amyloid beta40 formation by ELISA; assay type: cell-based; conditions: sh-sy5y; in the assay text read “amyloid beta42 formation” for “amyloid beta40 formation”
Method in brief: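 SH-SY5Y cells overexpressing human APP Swedish variant exposed to compound for 48 h; Aβ40 (and Aβ42) in the cell medium quantified by ELISA, either Meso Scale Discovery or AlphaLISA format. Compounds also cross-screened for inhibition of Notch processing.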

[7] = target: T1, Gamma-secretase (Homo sapiens); assay: Inhibition of gamma-secretase in human SHSY5Y cells expressing human recombinant APP assessed as amyloid beta40 formation at 20 uM by ELISA; conditions: SH-SY5Y
Gamma-secretase [8] = assay: Inhibition of gamma-secretase in human SHSY5Y cells expressing human recombinant APP assessed as effect on Abeta40 level after 24 hrs by DELFIA; assay type: cell-based; conditions: sh-sy5y
[9] = Inhibition of gamma-secretase expressed in african green monkey CV1 cells coexpressing Gal4 DNA-binding/transactivation domain assessed as inhibition of notch processing by luciferase reporter assay; assay type: cell-based; conditions: CV-1
Gamma-secretase [10] = assay: Inhibition of gamma-secretase in human SHSY5Y cells expressing human recombinant APP assessed as amyloid beta42 formation by ELISA; assay type: cell-based; conditions: sh-sy5y; in the assay text read “amyloid beta40 formation” for “amyloid beta42 formation”
Method in brief: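 SH-SY5Y cells overexpressing human APP Swedish variant were incubated with compound for 48 h. Secreted Aβ42 and Aβ40 were measured by immunoassay (MSD electrochemiluminescence or AlphaLISA).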

[11] = Oral bioavailability in rat at 2 mg/kg; assay type: ADME, organism-based; conditions: in vivo
Method in brief: (§3)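 Rat PK: iv 1 mg/kg paired with oral 3 mg/kg or 2 mg/kg; values are the mean from three animals. Oral bioavailability was measured with the sodium salt in 1% methylcellulose vehicle.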

[12] = Half life in dog at 1 mg/kg, iv and 1 mg/kg, po; assay type: ADME, organism-based, Canis lupus familiaris; conditions: in vivo
Method in brief: (§4)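 Dog PK: iv and oral doses each 1 mg/kg; data from a single animal. Oral bioavailability was measured with the sodium salt in 1% methylcellulose vehicle.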

[13] = Volume of distribution at steady state in dog at 1 mg/kg, iv and 1 mg/kg, po; assay type: ADME, organism-based, Canis lupus familiaris; conditions: in vivo, read-out: Vdss; method in brief: as §4
[14] = Volume of distribution at steady state in rat at 1 mg/kg, iv and 2 mg/kg, po; assay type: ADME, organism-based; conditions: in vivo, read-out: Vdss; method in brief: as §3
[15] = Half life in rat at 1 mg/kg, iv and 2 mg/kg, po; assay type: ADME, organism-based; conditions: in vivo; method in brief: as §3
[16] = Oral bioavailability in dog at 1 mg/kg; assay type: ADME, organism-based, Canis lupus familiaris; conditions: in vivo; method in brief: as §4
[17] = Clearance in dog blood at 1 mg/kg, iv and 1 mg/kg, po; assay type: ADME, organism-based, Canis lupus familiaris; method in brief: as §4
[18] = Clearance in rat blood at 1 mg/kg, iv and 2 mg/kg, po; assay type: ADME, organism-based; method in brief: as §3

Row | SMILES | inhibition [7] | IC50 [9] | pIC50 (Gamma-secretase [10]) | pIC50 (Gamma-secretase [6]) | inhibition (CV-1) | other results
1 | CCC[C@@H](C(=O)O)c1cc(OCc2ccccc2)cc(-c2ccc(C(F)(F)F)cc2)c1 | 32% | > 20 µM | <= 4.8 |  | 20% | IC50 (SH-SY5Y): > 100 µM; pIC50 (Gamma-secretase [1]): 5.8; Activity [2]: Dose-dependent effect; pIC50 (Gamma-secretase [3]): < 4; pEC50 (Gamma-secretase [4]): 5.9; Activity [5]: Dose-dependent effect; IC50 (Gamma-secretase [6]): 3.98 µM; pIC50 (Gamma-secretase [8]): < 4
2 | CC(C)CC[C@H](c1ncc(C(F)(F)F)cn1)N1CC[C@@H](CC(=O)[O-])C[C@H]1c1ccc(C(F)(F)F)cc1.[Na+] | 17% | 25.1 µM | < 4.7 | 6.1 |  | bioavailability [11]: 95%; half-life [12]: 3.1 h; Vd [13]: 1.2 L/kg; Vd [14]: 3 L/kg; half-life [15]: 3 h; bioavailability [16]: > 100%; clearance [17]: 5 mL/min/kg; clearance [18]: 9 mL/min/kg
3 | CC(C)CC[C@H](c1ncc(C(C)C)cn1)N1CC[C@@H](CC(=O)[O-])C[C@H]1c1ccc(C(F)(F)F)cc1.[Na+] | 22% | > 20 µM | < 4.7 | 6.1 | 27% | 
4 | CC(C)CC[C@H](c1ccc(C(F)(F)F)cn1)N1CC[C@@H](CC(=O)[O-])C[C@H]1c1ccc(C(F)(F)F)cc1.[Na+] |  | 12.6 µM | 4.9 | 6.5 |  | 
5 | Cc1cccc([C@@H](CCC(C)C)N2CC[C@@H](CC(=O)[O-])C[C@H]2c2ccc(C(F)(F)F)cc2)n1.[Na+] |  | > 20 µM | 4.8 | 5.9 | 4% | 
6 | O=C([O-])C[C@@H]1CCN([C@H](c2ccc(C(F)(F)F)cc2)c2ccc(C(F)(F)F)nc2)[C@H](c2ccc(C(F)(F)F)cc2)C1.[Na+] | 33% | 7.94 µM | <= 4.8 | 5.9 |  | 
7 | COCCC[C@H](c1ccc(C(F)(F)F)nc1)N1CC[C@@H](CC(=O)[O-])C[C@H]1c1ccc(C(F)(F)F)cc1.[Na+] |  | > 20 µM | 4.5 | 5 | 10% | 
8 | O=C(O)Cc1ccc(-c2ccc(C(F)(F)F)cc2)c(-c2ccc(C(F)(F)F)cc2)c1 | 13% | > 20 µM | < 4.7 | 5.7 | 23% | IC50 (SH-SY5Y): > 100 µM; pIC50 (Gamma-secretase [1]): 5.7; Activity [2]: Dose-dependent effect; pIC50 (Gamma-secretase [3]): < 4; pEC50 (Gamma-secretase [4]): 5.1; Activity [5]: Dose-dependent effect; pIC50 (Gamma-secretase [8]): < 4
9 | CC[C@H](c1ccc(C(F)(F)F)nc1)N1CC[C@@H](CC(=O)[O-])C[C@H]1c1ccc(C(F)(F)F)cc1.[Na+] | 20% | > 20 µM | < 4.7 | 5 | 10% | 
10 | CC(C)CC[C@H](c1cnc(C(F)(F)F)nc1)N1CC[C@@H](CC(=O)[O-])C[C@H]1c1ccc(C(F)(F)F)cc1.[Na+] |  | 20 µM | 4.7 | 6.4 |  | 
11 | CC(C)CC[C@H](c1ccc(C2CC2)nc1)N1CC[C@@H](CC(=O)[O-])C[C@H]1c1ccc(C(F)(F)F)cc1.[Na+] | 31% | > 20 µM | < 4.7 | 6.2 | 15% | 

The next lines start with results.

Row | inhibition [7] | IC50 [9] | pIC50 (Gamma-secretase [10]) | pIC50 (Gamma-secretase [6]) | SMILES | inhibition (CV-1) | other results
12 |  | > 20 µM | 4.3 | 5.1 | O=C([O-])C[C@@H]1CCN([C@@H](c2ccc(C(F)(F)F)nc2)C2CC2)[C@H](c2ccc(C(F)(F)F)cc2)C1.[Na+] | 23% | IC50 (SH-SY5Y): > 100 µM; pIC50 (Gamma-secretase [1]): 6; Activity [2]: Dose-dependent effect; pIC50 (Gamma-secretase [3]): < 4; pEC50 (Gamma-secretase [4]): 5; Activity [5]: Dose-dependent effect; pIC50 (Gamma-secretase [8]): < 4
13 |  | 0.316 µM | 7.4 | 7.4 | CC(C)[C@H](O)C(=O)N[C@@H](C)C(=O)N[C@@H]1C(=O)N(C)CCc2ccccc21 [SEMAGACESTAT] |  | IC50 (SH-SY5Y): > 100 µM; pIC50 (Gamma-secretase [1]): 6.9; Activity [2]: Dose-dependent effect; pIC50 (Gamma-secretase [3]): 7; pEC50 (Gamma-secretase [4]): 6.9; Activity [5]: Dose-dependent effect; pIC50 (Gamma-secretase [8]): 6.7
14 |  | 15.8 µM | 5.1 | 5.9 | CCCCC[C@H](c1ccc(C(F)(F)F)nc1)N1CC[C@@H](CC(=O)[O-])C[C@H]1c1ccc(C(F)(F)F)cc1.[Na+] |  | 
15 | 24% | > 20 µM | < 4.7 | 5.4 | CC(C)[C@H](c1ccc(C(F)(F)F)nc1)N1CC[C@@H](CC(=O)[O-])C[C@H]1c1ccc(C(F)(F)F)cc1.[Na+] | 21% | IC50 (SH-SY5Y): > 100 µM; pIC50 (Gamma-secretase [1]): 6; Activity [2]: Dose-dependent effect; pIC50 (Gamma-secretase [3]): < 4; pEC50 (Gamma-secretase [4]): 5; Activity [5]: Dose-dependent effect; pIC50 (Gamma-secretase [8]): < 4
16 |  | > 20 µM | 5.5 | 6.6 | O=C([O-])C[C@@H]1CCN([C@H](CC2CCC2)c2ccc(C(F)(F)F)nc2)[C@H](c2ccc(C(F)(F)F)cc2)C1.[Na+] | 17% | 
17 |  |  | 4.6 | 5.4 | O=C([O-])C[C@@H]1CCN([C@@H](c2ccc(C(F)(F)F)nc2)C2CCCCC2)[C@H](c2ccc(C(F)(F)F)cc2)C1.[Na+] |  | 
18 |  | > 20 µM | 5 | 5.8 | O=C([O-])C[C@@H]1CCN([C@H](Cc2ccccc2)c2ccc(C(F)(F)F)nc2)[C@H](c2ccc(C(F)(F)F)cc2)C1.[Na+] | 34% | 
19 |  | > 20 µM | 4.5 | 6.2 | CC(C)C[C@H](c1ccc(C(F)(F)F)nc1)N1CC[C@@H](CC(=O)[O-])C[C@H]1c1ccc(C(F)(F)F)cc1.[Na+] | 25% | 
20 |  | > 20 µM | 4.6 | 5.9 | CC(C)CC[C@H](c1ccc(C(F)(F)F)nn1)N1CC[C@@H](CC(=O)[O-])C[C@H]1c1ccc(C(F)(F)F)cc1.[Na+] | 17% | 
21 | 40% | > 20 µM | < 4.7 | 5.7 | O=C([O-])C[C@@H]1CCN([C@H](CCc2ccccc2)c2ccc(C(F)(F)F)nc2)[C@H](c2ccc(C(F)(F)F)cc2)C1.[Na+] | 32% | 
22 |  | 5.01 µM | 4.8 | 6.3 | CCCCCC[C@H](c1ccc(C(F)(F)F)nc1)N1CC[C@@H](CC(=O)[O-])C[C@H]1c1ccc(C(F)(F)F)cc1.[Na+] |  | IC50 (SH-SY5Y): > 100 µM; pIC50 (Gamma-secretase [1]): 6; Activity [2]: Dose-dependent effect; pIC50 (Gamma-secretase [3]): 4; pEC50 (Gamma-secretase [4]): 6.3; Activity [5]: Dose-dependent effect; pIC50 (Gamma-secretase [8]): 4.6
23 |  | 3.98 µM | 4.9 | 6.4 | CC(C)CC[C@H](c1ccnc(C(F)(F)F)n1)N1CC[C@@H](CC(=O)[O-])C[C@H]1c1ccc(C(F)(F)F)cc1.[Na+] |  | 
24 |  | > 20 µM | 4.7 | 6.4 | CC(C)CC[C@H](c1cnc(C(F)(F)F)cn1)N1CC[C@@H](CC(=O)[O-])C[C@H]1c1ccc(C(F)(F)F)cc1.[Na+] | 21% | 
25 |  | > 20 µM | 4.8 | 6.2 | CCCC[C@H](c1ccc(C(F)(F)F)nc1)N1CC[C@@H](CC(=O)[O-])C[C@H]1c1ccc(C(F)(F)F)cc1.[Na+] | 33% | IC50 (SH-SY5Y): > 100 µM; pIC50 (Gamma-secretase [1]): 6; Activity [2]: Dose-dependent effect; pIC50 (Gamma-secretase [3]): < 4; pEC50 (Gamma-secretase [4]): 5.5; Activity [5]: Dose-dependent effect; pIC50 (Gamma-secretase [8]): 4.4
